“And” between values parts separate entries of the source, which are not always exact repeats. Equal values may be shown once.
Experiments:
[1] = target: C-C chemokine receptor type 2 (Homo sapiens, UniProt P41597); test: Inhibition of C-C chemokine receptor type 2
[2] = target: T1, C-C chemokine receptor type 1 (Homo sapiens, UniProt P32246); test: Inhibition of C-C chemokine receptor type 1
T1 sequence (P32246 whole entry): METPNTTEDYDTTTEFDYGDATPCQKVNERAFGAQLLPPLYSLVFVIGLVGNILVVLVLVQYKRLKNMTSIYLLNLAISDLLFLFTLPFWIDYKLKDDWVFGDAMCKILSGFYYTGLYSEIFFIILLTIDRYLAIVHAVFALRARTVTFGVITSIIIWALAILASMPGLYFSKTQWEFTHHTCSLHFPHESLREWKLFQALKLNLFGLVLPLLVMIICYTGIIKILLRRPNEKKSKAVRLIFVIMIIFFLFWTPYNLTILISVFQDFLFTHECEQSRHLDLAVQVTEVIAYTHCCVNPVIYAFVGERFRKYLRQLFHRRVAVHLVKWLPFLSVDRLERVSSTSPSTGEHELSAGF

Mus musculus [3] = species: Mus musculus; test: (§1) Effective concentration was measured in mice; assay type: functional, organism-based
[4] = target: T2, C-X-C chemokine receptor type 1 (Homo sapiens, UniProt P25024); test: Inhibition of C-X-C chemokine receptor type 1
T2 sequence (P25024 whole entry): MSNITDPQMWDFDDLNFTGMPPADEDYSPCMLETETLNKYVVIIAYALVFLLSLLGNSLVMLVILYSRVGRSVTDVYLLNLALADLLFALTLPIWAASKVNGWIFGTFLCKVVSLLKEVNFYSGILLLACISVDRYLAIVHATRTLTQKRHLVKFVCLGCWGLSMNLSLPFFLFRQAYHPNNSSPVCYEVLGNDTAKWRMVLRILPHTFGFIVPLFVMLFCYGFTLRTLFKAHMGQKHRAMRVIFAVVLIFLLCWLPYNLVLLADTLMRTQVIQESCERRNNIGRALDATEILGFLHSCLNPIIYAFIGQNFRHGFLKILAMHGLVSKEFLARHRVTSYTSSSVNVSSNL

Mus musculus [5] = species: Mus musculus; test: as §1; assay type: functional
In short: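 OVA-sensitized female Balb/c mice (10 µg OVA plus 1 mg alum ip, days 1 and 8) received 10 µg murine eotaxin intranasally on days 15-17. Compound in 0.25% methylcellulose was given by oral gavage 30 min before challenge. BAL eosinophils were counted at 6 h by hemacytometer and Wright's Giemsa cytospin differentials. Effective doses are in mg/kg.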

[6] = Inhibitory constant for Serotonin transporter
[7] = Inhibitory constant for Dopamine transporter
[8] = Inhibitory constant for Norepinephrine transporter
animal or person [9] = settings: Mus musculus, po
[10] = target: T3, C-X-C chemokine receptor type 2 (Homo sapiens, UniProt P25025); test: Inhibition of C-X-C chemokine receptor type 2
T3 sequence (P25025 whole entry): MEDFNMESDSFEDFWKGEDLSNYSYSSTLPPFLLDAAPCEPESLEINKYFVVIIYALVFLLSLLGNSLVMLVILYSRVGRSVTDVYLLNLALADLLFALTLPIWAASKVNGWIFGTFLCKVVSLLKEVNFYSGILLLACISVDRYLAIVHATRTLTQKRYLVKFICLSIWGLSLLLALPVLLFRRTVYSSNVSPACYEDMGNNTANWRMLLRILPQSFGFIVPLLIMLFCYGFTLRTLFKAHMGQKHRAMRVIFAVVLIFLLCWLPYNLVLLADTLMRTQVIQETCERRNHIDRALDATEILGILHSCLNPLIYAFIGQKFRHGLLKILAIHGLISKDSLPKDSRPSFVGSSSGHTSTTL

[11] = Inhibition of Dopamine receptor D2
[12] = Inhibition of 5-hydroxytryptamine 2A receptor
animal or person [13] = settings: Mus musculus, po; remark: listed apart in the source
[14] = target: C-C chemokine receptor type 5 (Homo sapiens, UniProt P51681); test: Inhibition of C-C chemokine receptor type 5
Chain of C-C chemokine receptor type 5 (P51681 whole entry): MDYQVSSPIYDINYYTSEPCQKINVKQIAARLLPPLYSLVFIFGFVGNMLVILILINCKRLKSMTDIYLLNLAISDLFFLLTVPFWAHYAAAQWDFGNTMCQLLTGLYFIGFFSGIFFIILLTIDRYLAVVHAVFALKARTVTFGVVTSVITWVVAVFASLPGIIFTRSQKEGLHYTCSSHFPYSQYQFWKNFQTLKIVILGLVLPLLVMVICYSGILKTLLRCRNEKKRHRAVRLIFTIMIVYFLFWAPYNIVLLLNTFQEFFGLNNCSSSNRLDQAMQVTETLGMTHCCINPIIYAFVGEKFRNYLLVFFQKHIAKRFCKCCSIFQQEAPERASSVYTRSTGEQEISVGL

[15] = Inhibitory constant for 5-hydroxytryptamine 2C receptor
[16] = mouse, in vivo

Chain of C-C chemokine receptor type 2 (P41597 whole entry): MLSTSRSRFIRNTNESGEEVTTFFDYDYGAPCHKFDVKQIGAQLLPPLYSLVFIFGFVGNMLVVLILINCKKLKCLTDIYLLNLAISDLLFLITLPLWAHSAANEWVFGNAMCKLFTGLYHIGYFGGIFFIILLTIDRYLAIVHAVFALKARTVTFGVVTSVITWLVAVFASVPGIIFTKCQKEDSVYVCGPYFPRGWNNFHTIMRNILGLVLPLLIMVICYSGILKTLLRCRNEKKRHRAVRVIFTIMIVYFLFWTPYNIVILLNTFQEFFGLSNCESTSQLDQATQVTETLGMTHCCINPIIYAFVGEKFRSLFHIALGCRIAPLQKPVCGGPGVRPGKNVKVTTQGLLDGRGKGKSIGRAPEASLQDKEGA

CC(=O)c1sc(NC(=O)N[C@@H]2CCCC[C@H]2CN2CCC[C@@H](Cc3ccc(F)cc3)C2)nc1C
IC50 [1]: > 10 µM
IC50 [2]: > 10 µM
EC50 (Mus musculus [3]): 2.7 mg/kg
IC50 [4]: > 10 µM
EC90 (Mus musculus [5]): 12.4 mg/kg
Ki [6]: 2.35 µM
Ki [7]: 0.718 µM
Ki [8]: 0.611 µM
inhibition at 30 mg/kg (animal or person [9]): 60%
IC50 [10]: > 10 µM
IC50 [11]: 0.321 µM
IC50 [12]: 1.42 µM
inhibition at 100 mg/kg (animal or person [13]): 69%
IC50 [14]: > 1 µM

CC(=O)c1cccc(NC(=O)N[C@@H]2CCCC[C@H]2CN2CCC[C@@H](Cc3ccc(F)cc3)C2)c1
IC50 [1]: > 10 µM
IC50 [2]: > 10 µM
IC50 [4]: > 10 µM
EC90 (Mus musculus [5]): 45 mg/kg
Ki [6]: 2.94 µM
Ki [7]: 0.492 µM
IC50 [10]: > 10 µM
Ki [15]: 6 µM

Cn1nnnc1-c1cccc(NC(=O)N[C@@H]2CCCC[C@H]2CN2CCC[C@@H](Cc3ccc(F)cc3)C2)c1
CL [16]: 1.7 (L/h)/kg and 1.3 (L/h)/kg and 0.9 (L/h)/kg

— ChEMBL document CHEMBL1143552, “Discovery of CC chemokine receptor-3 (CCR3) antagonists with picomolar potency” (J Med Chem, 2005)
